SENP8 block-1: SENP8 protease inhibitors, primary screen, biochemical, luminescence. purified SENP8, Z-RLRGG-aminoluciferin cleavage. inhibition, % at 10 µM. Sentrin-specific protease 8 (Homo sapiens), Q96LD8. actives 1.2% (n = 330,000); in the data active = inhibition above about 50%
SENP7 block: SENP7 protease inhibitors, primary screen, biochemical, luminescence, uHTS | Sentrin-specific protease 7 (Homo sapiens), Q9BQF6 | recombinant SENP7, Z-RLRGG-aminoluciferin luminescence, 40 min | inhibition, % at 5 µM | actives 1.5% (n = 330,000) | AID 434973, 2010;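 active = inhibition above about 50% at the single test dose, limit read from the data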;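 note: plate controls were DMSO with enzyme for no effect and no enzyme buffer wells for full effect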
UBC13 polyUb: UBC13 polyubiquitin chain formation inhibitors, primary screen, biochemical, TR-FRET, uHTS; inhibition, % at 20 µM; actives 0.47% (n = 330,000); AID 485273, 2010; in the data active = inhibition above about 45%, passing the limit was not always enough
Target sequence (P61088 whole entry, looked up): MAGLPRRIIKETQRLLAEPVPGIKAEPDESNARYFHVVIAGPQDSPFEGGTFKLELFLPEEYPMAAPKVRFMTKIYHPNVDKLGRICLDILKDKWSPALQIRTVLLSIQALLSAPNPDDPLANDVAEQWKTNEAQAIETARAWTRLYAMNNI
SENP8 block-2: human SENP8 protease inhibitors, primary screen, biochemical, fluorescence, Nedd8 protein substrate, uHTS. recombinant SENP8. inhibition, % at 20 µM. actives 0.64% (n = 360,000). AID 602440, 2012; in the data active = inhibition mostly above about 40%, no sharp cut-off; inactive = mostly below about 27%
Apaf-1 inh: inhibitors of human Apaf-1 apoptosome, primary screen, biochemical, DEVD-Rh110 fluorescence, uHTS | Apoptotic protease-activating factor 1 (Homo sapiens), O14727 | reconstituted apoptosome caspase-3 activity | inhibition, % at 20 µM | actives 0.71% (n = 330,000) | AID 489030, 2010; active = inhibition of at least 40% at 20 µM;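 note: plate controls were DMSO wells for no effect and DEVD-CHO caspase inhibitor wells for full effect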
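Assay system: Apoptosome proteins | Medium: pH 7.5 Hepes buffer with CHAPS, BSA, DTT | Also added: Cytochrome c and DEVD-Rh110 substrate | Times: 30 min plus 50 min, RT | Detection: Rhodamine 110 fluorescence at Ex 480/Em 540 nm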
SENP6 block: SENP6 protease inhibitors, primary screen, biochemical, luminescence, uHTS. Sentrin-specific protease 6 (Homo sapiens), Q9GZR1. Recombinant SENP6 catalytic domain, aminoluciferin luminescence. inhibition, % at 10 µM. actives 1.8% (n = 330,000). AID 2599, 2010;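 active = inhibition above about 50% at the single tested dose, limit read from the data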;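 note: plate controls were DMSO wells with enzyme for no effect and DMSO wells lacking enzyme for full effect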
SENP8 conf: SENP8 protease inhibitors, retest, confirmation, biochemical, luminescence, single concentration; Recombinant SENP8, Z-RLRGG-aminoluciferin luminescence, 60 min; inhibition, % at 12.5 µM; actives 40% (n = 6,200); shares compounds with SENP7 block;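 active = mean inhibition across replicates above about 50%, limit read from the data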
SENP6 conf: SENP6 protease inhibitors, confirmation, biochemical, luminescence, single concentration; shares compounds with SENP7 block; recombinant SENP6, Z-RLRGG-aminoluciferin luminescence; inhibition, % at 12.5 µM; actives 58% (n = 6,200); AID 488915, 2010
SENP7 confirm: SENP7 protease inhibitors, retest, confirmation, biochemical, luminescence, single concentration; shares compounds with SENP7 block; recombinant SENP7, Z-RLRGG-aminoluciferin luminescence, 40 min; inhibition, % at 12.5 µM; actives 69% (n = 6,200); AID 488917, 2010
Casp3 SENP sel: caspase-3 protease inhibitors, confirmation, selectivity assay for SENP inhibitor project, biochemical, single concentration | shares compounds with SENP7 block | purified caspase-3, Z-DEVD-aminoluciferin luminescence, 60 min | inhibition, % at 12.5 µM | actives 60% (n = 6,200);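 active = mean inhibition above about 50%, limit read from the data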;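 note: plate controls were enzyme with DMSO for no effect and wells without caspase-3 for full effect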
Target sequence (P42574 28-227 limits assumed): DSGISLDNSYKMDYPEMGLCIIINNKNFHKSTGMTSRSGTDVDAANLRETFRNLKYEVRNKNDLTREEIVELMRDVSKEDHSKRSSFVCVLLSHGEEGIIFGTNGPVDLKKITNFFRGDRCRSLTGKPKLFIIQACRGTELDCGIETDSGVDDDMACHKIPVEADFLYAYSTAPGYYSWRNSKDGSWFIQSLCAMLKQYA
SENP luc ctr: counter-screen for SENP inhibitors: luminescence interference. AID 488919. actives 39% (n = 6,200). shares compounds with SENP7 block. Pre-incubated SENP8/Z-RLRGG-aminoluciferin, luciferase luminescence interference. inhibition, % at 12.5 µM;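 active = mean inhibition above about 50% when retested at one dose, limit read from the data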;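 note: plate controls were DMSO wells with completed reaction for no effect and substrate without enzyme for full effect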
The depositor's hits bear a star; . = not tested or not shown. Hits are enriched below; roughly 3% of the tested compounds scored in any of these assays.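 Rule for the calls, unless noted: active = mean inhibition above about 50% in the one-dose retest (limit read from the data); inactive = the rest.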

SMILES	SENP8 block-1	SENP7 block	UBC13 polyUb	SENP8 block-2	Apaf-1 inh	SENP6 block	SENP8 conf	SENP6 conf	SENP7 confirm	Casp3 SENP sel	SENP luc ctr
COc1ccc2nc(N3C(=O)C(O)=C(C(=O)c4ccco4)C3c3ccc(C)o3)sc2c1 (centres undefined)	-15	-12	-2	-68	-3	-7	.	.	.	.	.
O=C(/C=C/c1ccc(Cl)c([N+](=O)[O-])c1)Nc1cccnc1	-11	-2	5	30	14	-28	.	.	.	.	.
COC(=O)c1ccc(CNC(=O)c2cc(S(=O)(=O)NCc3ccccc3)ccc2C)cc1	.	.	.	4	.	.	.	.	.	.	.
CCOC(=O)c1sc(-c2ccccc2)nc1C	12	23	6	15	-2	31	.	.	.	.	.
NC(=O)NC(CC(=O)NCCc1ccccn1)c1ccccc1Cl (centres undefined)	0	0	0	9	-12	-12	.	.	.	.	.
O=c1[nH]c(-c2ccccc2)c(-c2ccccc2)o1	-5	-3	15	-177	1	10	.	.	.	.	.
Oc1ccccc1C1NN=C(c2ccccc2)S1 (centres undefined)	61*	95*	-1	-253	-1	86*	39	79*	70*	65*	18
COc1cccc(C(=O)O[C@H]2[C@H](C)NS(=O)(=O)[C@H]3C[C@@H]4C=C[C@]23O4)c1	-9	-2	-10	8	1	68*	11	3	-1	-5	-5
CCCOc1ccc(C(=O)Nc2ccc3c(c2)OCO3)cc1	71*	89*	8	8	11	82*	14	73*	80*	84*	19
O=C(O)c1ccc(N/N=C/c2ccc(-c3cccc(Cl)c3)o2)cc1	58*	13	6	-449	-9	1	82*	82*	90*	7	82*
O=C(Nc1cccc(O)c1)c1cc(-c2cccs2)on1	85*	75*	12	17	8	94*	94*	94*	100*	92*	95*
c1ccc2[nH]c(SCc3ccc(-c4nnco4)cc3)nc2c1	45	71*	-9	36	7	72*	64*	61*	88*	81*	75*
NC(=O)CC(NC(=O)c1ccccc1)c1ccc(NC2CCC2)c([N+](=O)[O-])c1 (centres undefined)	2	1	-96	20	1	11	.	.	.	.	.
Cc1ccc(-c2cc(C(F)(F)F)c(C#N)c(=O)[nH]2)cc1	68*	21	9	-438	16	76*	65*	66*	57*	61*	49
CC(OC(=O)c1ccco1)C(=O)NC1CCCC1 (centres undefined)	-8	-9	-2	10	6	-1	.	.	.	.	.
O=C(Nc1ccccc1O)N1c2ccccc2Sc2ccccc21	0	2	16	22	6	-4	.	.	.	.	.
Cc1ccc(N=Nc2c(C)[nH]n(C(N)=S)c2=O)cc1C	78*	78*	-37	57*	-5	90*	61*	54*	67*	73*	16
